Key:
RFL-6 [1] = test: Ratio of inhibitory constant against phosphodiesterase 1 and phosphodiesterase 5 in rat fetal lung fibroblast (RFL-6) cells; type: cell-based
RFL-6 [2] = test: Ratio of inhibitory constant against rod phosphodiesterase 6 and phosphodiesterase 5 in rat fetal lung fibroblast (RFL-6) cells; type: cell-based
[3] = molecular target: cGMP-specific 3',5'-cyclic phosphodiesterase (Rattus norvegicus) (UniProt O54735); test: pKa value for phosphodiesterase 5 in rat fetal lung fibroblast (RFL-6) cells; type: functional, cell-based
RFL-6 [4] = test: Ratio of inhibitory constant against phosphodiesterase 3 and phosphodiesterase 5 in rat fetal lung fibroblast (RFL-6) cells; type: cell-based
RFL-6 [5] = test: Ratio of inhibitory constant against phosphodiesterase 4 and phosphodiesterase 5 in rat fetal lung fibroblast (RFL-6) cells; type: cell-based
RFL-6 [6] = test: Ratio of inhibitory constant against phosphodiesterase 2 and phosphodiesterase 5 in rat fetal lung fibroblast (RFL-6) cells; type: cell-based
RFL-6 [7] = test: Ratio of inhibitory constant against cone phosphodiesterase 6 and phosphodiesterase 5 in rat fetal lung fibroblast (RFL-6) cells; type: cell-based
[8] = (§1) Oral bioavailability in rat; type: ADME, organism-based; details: in vivo
Outline: (§2)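 Male Sprague-Dawley rats, male beagle dogs and male rhesus monkeys, three per group. The oral arm received 30 mg/kg in 0.5% methylcellulose; the iv arm received 3.0 mg/kg in 20% HPBCD. Blood was drawn at 0, 0.5, 1, 2, 4, 6 and 24 h, and plasma drug was quantified by LC/MS. Bioavailability is reported as value and standard deviation.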

[9] = molecular target: cGMP-specific 3',5'-cyclic phosphodiesterase (Rattus norvegicus) (UniProt O54735); details: RFL-6
[10] = molecular target: T1, cGMP-specific 3',5'-cyclic phosphodiesterase (Rattus norvegicus, UniProt O54735); test: Inhibition of phosphodiesterase 5 in rat fetal lung fibroblast (RFL-6) cells; type: cell-based
RFL-6 [11] = test: Ratio of binding affinity towards phosphodiesterase 4 and phosphodiesterase 5 in rat fetal lung fibroblast (RFL-6) cells; type: cell-based
[12] = Oral bioavailability in monkey was determined; type: ADME, organism-based; details: cercopithecidae, in vivo; outline: as §2
Canis familiaris = test: Effect on intracavernosal pressure after i.v. administration in electrically stimulated dogs; type: functional; details: Canis lupus familiaris, iv
[13] = Oral bioavailability in dog; type: ADME, organism-based, Canis lupus familiaris; details: in vivo; outline: as §2
[14] = molecular target: T1, cGMP-specific 3',5'-cyclic phosphodiesterase; test: Inhibitory concentration against phosphodiesterase 5 in rat fetal lung fibroblast (RFL-6) cells; type: cell-based
[15] = as §1; type: ADME, organism-based; details: in vivo; outline: as §2; remark: listed apart in the source

| SMILES | Selectivity (RFL-6 [1]) | Selectivity (RFL-6 [2]) | pka [3] | Selectivity (RFL-6 [4]) | Selectivity (RFL-6 [5]) | Selectivity (RFL-6 [6]) | Selectivity (RFL-6 [7]) | bioavailability [8] [%] | Pka [9] | Ki [10] [nM] | Selectivity (RFL-6 [11]) | bioavailability [12] [%] | ED50 (Canis familiaris) [µg/kg] | bioavailability [13] [%] | pKa [3] | IC50 [14] [nM] | bioavailability [15] [%] |
| --- | --- | --- | --- | --- | --- | --- | --- | --- | --- | --- | --- | --- | --- | --- | --- | --- | --- |
| Oc1c2c(nc3ccccc13)C(c1ccc3c(c1)CCO3)N(c1ccccn1)C2 (stereo unspecified) | > 15000 | 219 | 5 | > 15000 | > 2500 | > 15000 | 237 | – | – | – | – | – | – | – | – | – | – |
| Oc1c2c(nc3ccccc13)C(c1ccc3c(c1)CCO3)N(c1ncc(-c3ccccn3)cn1)C2 (stereo unspecified) | > 15000 | – | – | > 15000 | – | > 15000 | – | 31.3 | 9.24 | – | – | – | – | – | – | – | – |
| Cn1cncc1-c1ccc(N2Cc3c(nc4ccccc4c3O)C2c2ccc3c(c2)CCO3)nc1 (stereo unspecified) | > 15000 | 2.6 | – | > 15000 | – | > 15000 | 10.3 | – | – | 0.33 | > 2500 | – | – | – | – | – | – |
| Oc1c2c(nc3ccccc13)C(c1ccc3c(c1)CCO3)N(c1ccc(-n3ccnc3)cc1)C2 (stereo unspecified) | > 15000 | 499 | – | > 15000 | > 2500 | > 15000 | 1840 | – | – | 0.51 | – | – | – | – | – | – | – |
| Oc1c2c(nc3ccccc13)C(c1ccc3c(c1)CCO3)N(c1ccc(-c3cncn3Cc3ccccc3)cn1)C2 (stereo unspecified) | > 15000 | 57.6 | – | 4560 | > 2500 | > 15000 | 68.9 | – | – | 0.17 | – | – | – | – | – | – | – |
| Oc1c2c(nc3ccccc13)C(c1ccc3c(c1)OCO3)N(c1ncc(-c3cccnc3)cn1)C2 (stereo unspecified) | > 15000 | 9.3 | – | > 15000 | > 2500 | > 15000 | 7.6 | – | – | 0.29 | – | – | – | – | – | – | – |
| COc1ccc(-c2cnc(N3Cc4c(nc5ccccc5c4O)C3c3ccc4c(c3)CCO4)nc2)cc1 (stereo unspecified) | – | – | – | – | – | – | – | – | – | 0.52 | – | – | – | – | – | – | – |
| CCN(CC)CCOc1ccc(-c2cnc(N3Cc4c(nc5ccccc5c4O)C3c3ccc4c(c3)CCO4)nc2)cc1 (stereo unspecified) | – | – | – | – | – | – | – | – | – | 0.53 | – | – | – | – | – | – | – |
| Oc1c2c(nc3ccccc13)[C@@H](c1ccc3c(c1)CCO3)N(c1ccccn1)C2 | > 15000 | 173 | – | > 15000 | > 2500 | > 15000 | 106 | – | – | 0.12 | – | 40 | 9.85 | 69 | – | – | – |
| Oc1c2c(nc3ccccc13)C(c1ccc3c(c1)CCO3)N(c1ncccn1)C2 (stereo unspecified) | > 15000 | 755 | – | > 15000 | > 2500 | > 15000 | 310 | 12 | – | – | – | – | – | – | 4.4 | – | – |
| Oc1c2c(nc3ccccc13)C(c1ccc3occc3c1)N(c1ncc(-c3ccccn3)cn1)C2 (stereo unspecified) | 15000 | 22.6 | – | > 15000 | 2500 | > 15000 | 22.3 | – | – | 0.19 | – | – | – | – | – | – | – |
| Cc1ncc(-c2cnc(N3Cc4c(nc5ccccc5c4O)C3c3ccc4c(c3)CCO4)nc2)n1C (stereo unspecified) | > 15000 | 237 | – | > 15000 | > 2500 | > 15000 | 219 | 0 | – | 0.24 | – | – | – | – | – | – | – |
| Oc1c2c(nc3ccccc13)[C@@H](c1ccc3c(c1)CCO3)N(c1ncc(-c3ccccn3)cn1)C2 | > 15000 | 99 | – | > 15000 | > 2500 | > 15000 | 67 | – | – | 0.019 | – | – | 8.03 | – | – | – | – |
| Oc1c2c(nc3ccccc13)C(c1ccc3c(c1)CCO3)N(c1ccc(-c3ccccn3)cn1)C2 (stereo unspecified) | > 15000 | 93 | – | > 15000 | > 2500 | > 15000 | 69.2 | 39 | – | 0.15 | – | – | – | – | – | – | – |
| Oc1c2c(nc3ccccc13)C(c1ccc3c(c1)OCO3)N(c1ccc(-n3ccnc3)cc1)C2 (stereo unspecified) | > 15000 | 20.1 | – | > 10300 | > 2500 | > 4870 | 13.2 | – | – | – | – | – | – | – | – | 1.75 | – |
| CCCc1nn(C)c2c(=O)[nH]c(-c3cc(S(=O)(=O)N4CCN(C)CC4)ccc3OCC)nc12 | – | – | – | – | – | – | – | – | – | – | – | – | 5.1 | – | – | – | – |
| O=c1c2c([nH]c3ccccc13)C(c1ccc3c(c1)CCO3)N(c1ccccn1)C2 (stereo unspecified) | – | – | – | – | – | – | – | 38 | – | 0.65 | – | – | – | – | – | – | 38 |
| Oc1c2c(nc3ccccc13)C(c1ccc3c(c1)CCO3)N(c1ncc(Br)cn1)C2 (stereo unspecified) | > 15000 | 35.7 | – | > 15000 | > 2500 | > 15000 | 39.2 | – | – | – | – | – | – | – | – | 1.9 | – |
| Oc1c2c(nc3ccccc13)C(c1ccc3c(c1)CCO3)N(c1ccc(-c3ccccn3)nc1)C2 (stereo unspecified) | > 15000 | – | – | > 15000 | > 2500 | > 15000 | – | – | – | 6.43 | – | – | – | – | – | – | – |
| Oc1c2c(nc3ccccc13)C(c1ccc3c(c1)CCO3)N(c1ncc(-c3cccnc3)cn1)C2 (stereo unspecified) | > 15000 | 127 | – | > 15000 | > 2500 | > 15000 | 66.5 | – | – | 0.36 | – | – | – | – | – | – | – |
| Oc1c2c(nc3ccccc13)C(c1ccc3c(c1)CCO3)N(c1ncc(-c3ccncc3)cn1)C2 (stereo unspecified) | > 15000 | 10.5 | – | > 15000 | > 2500 | > 15000 | 12.1 | – | – | 0.22 | – | – | – | – | – | – | – |
| CN1CC(=O)N2[C@H](c3ccc4c(c3)OCO4)c3[nH]c4ccccc4c3C[C@@H]2C1=O | > 2000 | – | – | > 2000 | > 2000 | > 2000 | 1000 | – | – | 5 | – | – | – | – | – | – | – |
| Cc1ncc(-c2cnc(N3Cc4c(nc5ccccc5c4O)C3c3ccc4c(c3)CCO4)nc2)n1Cc1ccccc1 (stereo unspecified) | > 15000 | 366 | – | > 15000 | > 2500 | > 15000 | 359 | – | – | 0.24 | – | – | – | – | – | – | – |

— ChEMBL document CHEMBL1142740, “Pyrroloquinolone PDE5 inhibitors with improved pharmaceutical profiles for clinical studies on erectile dysfunction” (J Med Chem, 2005)
